Data from PMC4019989 (Clinical cancer research : an official journal of the …, 2009).

Tests used:
Plasma pharmacokinetics = assay type: in vivo, human; settings: for AUCinf, Mean: included C0; for AUClast, Mean: includes C0; for half-life / C0 / Cmax / Tmax / clearance: human, plasma, iv
Procedure, shortened: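 Drug went in as an i.v. push over 1–2 min. Cycle 1 blood was drawn predose and at 5, 15, 30 min and 1, 2, 4 h postdose, plus predose and 30 min postdose on cycle 1 day 5 and day 1 of cycles 2 and 3. Plasma was assayed by validated LC/MS (lower limit of detection 0.10 μg/mL). Parameters came from pharmacokinetic analysis and modelling.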

[1] = tested on: 20S chymotrypsin-like proteasome activity; assay type: in vivo, human
Procedure, shortened: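 Chymotrypsin-like proteasome activity in patient whole blood and PBMCs, read with a fluorogenic substrate. Samples: cycle 1 day 1 predose, 1 and 24 h postdose; predose and 1 h postdose on cycle 1 day 5 and day 1 of cycles 2 and 3. Dosing was i.v. push days 1–5 with 9-d rest. Percent activity is each sample's specific activity relative to cycle 1 day 1 predose. Mean ± SEM.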

[2] = 11 mg/m^2 i.v. push, n = 2, plasma
[3] = 15 mg/m^2 i.v. push, n = 5, plasma
[4] = 20 mg/m^2 i.v. push, n = 4, plasma

For `CC(C)C[C@H](NC(=O)[C@H](CCc1ccccc1)NC(=O)CN1CCOCC1)C(=O)N[C@@H](Cc1ccccc1)C(=O)N[C@@H](CC(C)C)C(=O)[C@@]1(C)CO1` [carfilzomib], the “AUCinf, Mean” value (Plasma pharmacokinetics; [2]) was 4,463 g·mL/h, the “AUClast, Mean” value (Plasma pharmacokinetics; [2]) was 4,457 ng·mL/h and the “AUCinf, Mean” value (Plasma pharmacokinetics; [3]) was 9,760 g·mL/h. For the same compound, the “AUClast, Mean” value (Plasma pharmacokinetics; [3]) was 9,728 ng·mL/h, the “AUCinf, Mean” value (Plasma pharmacokinetics; [4]) was 23,660 g·mL/h and the “AUClast, Mean” value (Plasma pharmacokinetics; [4]) was 23,123 ng·mL/h. The half-life (Plasma pharmacokinetics) was < 30 min, the C0 (Plasma pharmacokinetics; 11 mg/m2) was 762 ng/mL and the Cmax (Plasma pharmacokinetics; 11 mg/m2) was 90.2 ng/mL. For the same compound, the Tmax (Plasma pharmacokinetics; 11 mg/m2) was 9 min, the clearance (Plasma pharmacokinetics; 11 mg/m2) was 5060 mL/min and the half-life (Plasma pharmacokinetics; 11 mg/m2) was 25.3 min. It also gave a C0 (Plasma pharmacokinetics; 15 mg/m2) of 2120 ng/mL, a Cmax (Plasma pharmacokinetics; 15 mg/m2) of 326 ng/mL and a Tmax (Plasma pharmacokinetics; 15 mg/m2) of 5.8 min. It also gave a clearance (Plasma pharmacokinetics; 15 mg/m2) of 7050 mL/min, a half-life (Plasma pharmacokinetics; 15 mg/m2) of 28.9 min and a C0 (Plasma pharmacokinetics; 20 mg/m2) of 5450 ng/mL. It also gave a Cmax (Plasma pharmacokinetics; 20 mg/m2) of 683 ng/mL, a Tmax (Plasma pharmacokinetics; 20 mg/m2) of 6 min and a clearance (Plasma pharmacokinetics; 20 mg/m2) of 4130 mL/min. The half-life (Plasma pharmacokinetics; 20 mg/m2) was 17.1 min, the “clearance (in words)” value (Plasma pharmacokinetics; patients, i.v. push) was “higher than liver blood flow” and the “Recovery of proteasome activity in PBMCs” value ([1]; during the 9-day rest period) was “generally returned to baseline”. The “Recovery of proteasome activity in whole blood” value ([1]; during the 9-day rest period) was “only partially recovered”, the “Proteasome inhibition after a single dose” value ([1]; whole blood and PBMCs, dose levels of 15 mg/m^2 and higher, 1 hour after dosing on day 1) was > 75% and the “Proteasome inhibition after the fifth consecutive day of dosing” value ([1]; whole blood and PBMCs, highest dose groups, 1 h after the fifth dose) was > 90%.
